This experiment concerns HL-60. In words: Growth inhibition of human HL60 cells after 72 hrs by trypan blue staining. In kind it is functional. Conditions: HL-60, 72 h. In short, it runs like this: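 HL-60 cells kept in RPMI-1640 with 10% heat-inactivated FBS, penicillin/streptomycin and L-glutamine at 37 °C, 5% CO2. Seeded at 4×10^4/mL in 24-well plates and exposed to a range of concentrations for 72 h. Trypan blue-positive and -negative cells were both counted. Inhibition = (1−Nt/Nc)×100%, and GI50 is the concentration giving half-maximal growth inhibition versus untreated cells.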
For orientation: GI50 means the concentration at which growth is held to half of that of the control. A lower GI50 goes with greater sensitivity of the cells. In turn, `C=C(CC)C(=O)c1ccc(OCC(=O)O)c(Cl)c1Cl` [ETHACRYNIC ACID] returned a GI50 of 44200 nM.
As for `C=C(C)C(=O)c1ccc(OCc2nc(-c3ccc([N+](=O)[O-])cc3)cs2)c(C)c1C`, the figure is 5100 nM; as for `C=C(CC)C(=O)c1ccc(OCc2nc(-c3ccc4ccccc4c3)cs2)c(Cl)c1Cl`, 3600 nM.
As for `C=C(C)C(=O)c1ccc(OCc2nc(-c3ccccc3)cs2)cc1C`, the figure is 4700 nM.
As for `C=C(CC)C(=O)c1ccc(OCc2nc(-c3ccc([N+](=O)[O-])cc3)cs2)c(C)c1C`, the figure is 3600 nM.
`C=C(C)C(=O)c1ccc(OCc2nc(-c3ccc([N+](=O)[O-])cc3)cs2)cc1Cl` gave a GI50 of 5900 nM.
With `C=C(C)C(=O)c1ccc(OCc2nc(-c3ccc(C(F)(F)F)cc3)cs2)cc1Cl` the figure was 1400 nM.
As for `C=C(C)C(=O)c1ccc(OCc2nc(-c3ccccc3)cs2)c(C)c1C`, the figure is 3400 nM.
`C=C(CC)C(=O)c1ccc(OCc2nc(-c3ccc4ccccc4c3)cs2)c(C)c1C`: it took 2000 nM to inhibit growth by half (GI50).
With `C=C(CC)C(=O)c1ccc(OCc2nc(-c3ccc([N+](=O)[O-])cc3)cs2)c(Cl)c1Cl` the figure was 1000 nM; with `C=C(CC)C(=O)c1ccc(OCc2nc(-c3ccc4ccccc4c3)cs2)cc1Cl`, 900 nM.
`C=C(C)C(=O)c1ccc(OCc2nc(-c3ccc4ccccc4c3)cs2)cc1Cl` yielded a GI50 of 2900 nM.
As for `C=C(CC)C(=O)c1ccc(OCc2nc(-c3ccc(C(F)(F)F)cc3)cs2)c(Cl)c1Cl`, the figure is 1600 nM.
As for `C=C(C)C(=O)c1ccc(OCc2nc(-c3ccccc3)cs2)cc1Cl`, the figure is 6400 nM; as for `C=C(CC)C(=O)c1ccc(OCc2nc(-c3ccc(C(F)(F)F)cc3)cs2)c(C)c1C`, 1500 nM.
With `C=C(CC)C(=O)c1ccc(OCc2nc(-c3ccc([N+](=O)[O-])cc3)cs2)cc1Cl` the figure was 800 nM.
As for `C=C(C)C(=O)c1ccc(OCc2nc(-c3ccc(C(F)(F)F)cc3)cs2)c(C)c1C`, the GI50 was 3100 nM.
With `C=C(CC)C(=O)c1ccc(OCc2nc(-c3ccc(C(F)(F)F)cc3)cs2)cc1Cl` the figure was 2000 nM; with `C=C(C)C(=O)c1ccc(OCc2nc(-c3ccc4ccccc4c3)cs2)c(C)c1C`, 2300 nM.

The record behind these values is ChEMBL document CHEMBL1955815, “The synthesis of ethacrynic acid thiazole derivatives as glutathione S-transferase pi inhibitors” (2012).
